CHOP inhibitor – blocks CHOP induction under ER stress; inhibition, % at 10 µM; hit rate 3.8% among 220,000; CHO-K1 CHOP-promoter luciferase, tunicamycin-induced, 15-18 h;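 active = compounds that reduced the stress-induced luciferase reporter signal by more than about 70% of percent inhibition, limit read from the data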;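 note: 0% = tunicamycin plus vehicle and 100% = wells without tunicamycin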
MPTP inh – blocks calcium-induced mitochondrial swelling; isolated mouse mitochondria, Ca2+ swelling absorbance, 30 min; inhibition, % at 10 µM; hit rate 1.4% among 360,000; AID 602449;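 active = inhibition of 50% or more, scaled per plate between neutral and stimulator controls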;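 note: 0% = DMSO wells given calcium and 100% = 1 mM EGTA wells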
WT yeast gro inh – growth inhibition of WT yeast, mitochondrial fusion screen | hit rate 2.1% among 190,000 | inhibition, % at 10 µM | mitochondrial fusion phenotypic screen, WT strain; in the data active = inhibition above about 58%; tested in S. cerevisiae
EBV gp42 inh – inhibitors of Epstein-Barr virus glycoprotein 42; Q1HVG2; Fluorescence polarization binding assay, mP read-out; inhibition, % (tested at 21.74 µM); hit rate 0.42% among 220,000; AID 1085; in the data active = inhibition above about 50%
Target sequence (Q1HVG2 whole entry, looked up): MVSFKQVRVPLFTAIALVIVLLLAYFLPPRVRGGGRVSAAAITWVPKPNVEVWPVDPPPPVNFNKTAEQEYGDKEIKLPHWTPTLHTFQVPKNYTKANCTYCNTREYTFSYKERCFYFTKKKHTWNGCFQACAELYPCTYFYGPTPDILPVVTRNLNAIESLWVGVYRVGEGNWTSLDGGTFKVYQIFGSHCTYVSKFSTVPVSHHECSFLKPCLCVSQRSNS
GRIN3A LBD mod – modulators (binders) of human NR3A ligand-binding domain | NR3A LBD differential scanning fluorimetry, Tm shift; 0% = protein alone, 100% = glycine-bound protein | Tm shift relative to glycine control, % at 25 µM | hit rate 2.5% among 340,000;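 active = melting temperature shift of at least 10% of the positive control shift, at one fixed dose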
Tb MetRS inh – blocks T. brucei methionyl-tRNA synthetase activity | purified T. brucei MetRS, ATP depletion, Kinase-Glo luminescence | inhibition, % at 11.9 µM | hit rate 0.4% among 360,000 | AID 624268;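 active = inhibition above a per-plate cutoff of the control wells' mean inhibition plus 3 SD, cut at about 5.5% in these data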;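 note: 0% = DMSO wells median and 100% = median of wells with control inhibitor compound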
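System: purified T. brucei MetRS enzyme / Detection: Kinase-Glo luciferase luminescence reporting remaining unconsumed ATP / Medium: HEPES buffer with MgCl2, KCl, DTT, spermine, BSA, pyrophosphatase / Replication: singlicate, one well per compound / Evaluation: percent inhibition relative to median high and low control wells / Schedule: 2 h aminoacylation at 25 °C after 15 min preincubation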
* marks the source's active call; other numbers are inactive results; x = no result shown. Hits are enriched below; roughly 6.4% of the tested compounds scored in any of these assays.

SMILES	CHOP inhibitor	MPTP inh	WT yeast gro inh	EBV gp42 inh	GRIN3A LBD mod	Tb MetRS inh
CN(CC(=O)Nc1ccc(F)cc1)C(=O)COC(=O)c1cc([N+](=O)[O-])ccc1N1CCOCC1	x	-3	x	x	0	0
CCOC(=O)C1=C(COc2ccc(F)cc2Cl)NC(=O)NC1c1cc(C)ccc1C (stereo not given)	61	2	-14	10	-3	0
COc1cc2c(cc1NC(=O)Nc1ccc(F)cc1)oc1ccccc12	26	36	10	13	186*	0
CC1=C(C(=O)Nc2ccccc2C(=O)NCCCOC(C)C)SCCO1	x	0	x	x	-2	-2
COc1cc(/C=C2/CC/C(=C/c3ccc(O)c(OC)c3)C2=O)ccc1O	22	15	x	-61	14*	-1
Cc1nc(N2CCN(Cc3ccc4c(c3)OCO4)CC2)c2cc(-c3ccccc3)sc2n1	36	6	70*	-14	-13	1
COc1ccc(Cl)cc1NC(=O)c1nnn(CC(=O)Nc2ccc3c(c2)OCO3)c1N	x	-1	x	x	20*	0
Cc1cnc(NC(=O)CSc2ncc(-c3ccccc3)n2Cc2ccco2)s1	73*	3	21	10	-3	-1
CCCC(=O)NC(c1ccccc1OC)c1ccc2cccnc2c1O (stereo not given)	62	-1	8	-6	-9	-1
c1ccc(-c2nccc3ccccc23)cc1	x	1	x	x	1	0
COc1ccccc1NC(=S)N(Cc1ccccn1)Cc1ccccc1Cl	-5	0	67*	4	0	-1
O=c1c2cc(N3CCOCC3)ccc2[nH]c(=S)n1Cc1cccc(Cl)c1	46	1	17	-8	31*	-1
CCOc1ccccc1-c1nc(-c2ccc(NC(=O)c3ccc(Br)o3)cc2)no1	-31	x	38	-8	16*	x
COC(=O)c1ccsc1NC(=O)CN1CCN(Cc2ccc3c(c2)OCO3)CC1	38	-2	11	-12	-3	0
CCOc1ccc2nc(NC(=S)NCc3ccccc3)sc2c1	-39	10	2	-7	19*	-1
CC(C)(C)c1ccc(C(=O)N2CCC2(C)C(=O)NS(=O)(=O)c2ccccc2Cl)cc1 (stereo not given)	x	0	x	x	x	1
CS(=O)(=O)NCCNc1ccc(Cl)cc1[N+](=O)[O-]	-19	3	-13	-9	-2	0
CCOC(=O)c1c(CC(C)C)csc1NC(=O)COC(=O)c1ccc(O)cc1	x	8	x	x	25*	0
Cc1cccc(C2=NN(c3ccc(Br)cc3)[C@@H](C(=O)N3CCOC3=O)[C@@H]2c2ccccc2)c1	x	0	x	x	15*	-2
C/C(=N\NC(=O)Cn1c(C)nc2ccccc21)c1cccs1	16	4	-6	-16	-7	-1
CCCCn1c(=N)n(CC(=O)C(C)(C)C)c2ccccc21	10	-6	57	-11	-1	0
COC(=O)C(CC(=O)c1ccc(C)cc1)n1nc(C)cc1C (stereo not given)	x	2	x	x	-2	0
Nc1nnc(CC(=O)N/N=C/c2ccc(-c3cccc(C(=O)O)c3)o2)s1	18	1	x	-11	0	0
COc1ccc(C=NNc2nc3ccccc3s2)cc1	x	2	x	x	33*	0
CCc1ccccc1N1C[C@@]23C=C[C@@H](O2)C(C(=O)OCC(C)C)[C@H]3C1=O (stereo not given in full)	-7	-1	60*	2	1	0
SMILES	CHOP inhibitor	MPTP inh	WT yeast gro inh	EBV gp42 inh	GRIN3A LBD mod	Tb MetRS inh
Cc1nn(C(=O)c2cccs2)c(N)c1-c1ccccc1	95*	0	25	8	-1	0
Cc1ccc(SCC2(O)CCN(S(=O)(=O)c3ccc(Cl)cc3)CC2)cc1	81*	26	43	-3	-5	0
Cc1ccc(C)n1-c1ccccc1N	44	x	2	6	x	x
O=C(COc1ccc(Br)cc1)Nc1ccccc1N1CCCC1	70*	5	-7	7	-2	-1
Cc1cc(C)c(S(=O)(=O)Nc2cccc(-n3cnnn3)c2)c(C)c1	x	0	x	x	-5	2
O=C(/C=C/c1ccccc1[N+](=O)[O-])NCCc1ccc(F)cc1	2	3	-3	-4	1	0
O=S(=O)(NCc1cccs1)c1ccc(Br)cc1	x	-1	x	x	5	0
Cc1nc(N(C)C)ncc1C(=O)O	16	0	1	0	0	0
COc1cc(C2CC(=O)C3=C(C2)Nc2ncnn2C3c2cccs2)cc(OC)c1OC (stereo not given)	-27	2	x	1	-2	0
COc1ccccc1OCC(=O)NNC(=O)CCCC(=O)NNC(=O)COc1ccccc1OC	x	-1	x	x	0	0
Cc1nc2ccc([N+](=O)[O-])cc2nc1C	-4	3	11	0	0	1
Cc1ccc(N=Nc2c(O)n(CN3CCOCC3)c3ccccc23)cc1	36	1	10	94*	0	-1
COc1ccc(NS(=O)(=O)c2cc(NC(=O)[C@@H](NC(=O)c3ccccc3)C(C)C)ccc2C)cc1	2	2	-21	-1	13*	0
Cc1ccsc1/C=N/NC(=O)c1c[nH]c2ccccc12	13	0	5	0	15*	1
CC(C)(C)C(=O)/C=C1\NC(=O)CS1	-7	1	-5	-20	0	-1
O=C(Nc1ccc(Br)cc1)c1ccc(N2C(=O)C3CC=C(Cl)CC3C2=O)cc1 (stereo not given)	77*	-1	0	-39	26*	-1
CCCCNc1nc2c(S(=O)(=O)c3ccccc3)nnn2c2ccccc12	4	3	-10	-2	15*	3
COc1ccc(CNc2cc(C)ccn2)c(O)c1	x	0	x	x	4	2
COc1ccc2[nH]c(=O)c(-c3noc(-c4ccccc4)n3)cc2c1	88*	1	2	1	-1	-2
Cc1cc(C)nc(Nc2n[nH]c(-c3ccc(N)cc3)n2)n1	-17	-1	60*	-13	-3	-1
COc1ccc(Cl)cc1NC(=O)c1nnn(CC(=O)Nc2ccc(OC)c(OC)c2)c1N	x	-2	x	x	-1	0
CCCCCCC(=O)NNC(=O)c1c(O)c2ccccc2n(CC)c1=O	93*	2	-10	-10	-1	0
COC(=O)c1sccc1NC(=O)Nc1cccc(F)c1	5	14	20	-4	10*	1
COc1cc2c(cc1NC(=S)NC(=O)/C=C/c1ccc(OC)c(OC)c1)oc1ccccc12	-35	2	3	18	0	-1
Cc1cc(C)cc(OCC(=O)Nc2ccc3c4c(cccc24)CC3)c1	65	2	11	-7	1	1
O=C(Nc1ccc(-c2csc(Nc3ccccc3)n2)cc1)c1cc([N+](=O)[O-])cc(C(F)(F)F)c1	12	6	x	-4	24*	0
Cc1occc1C(=O)Nc1sc2c(c1C(N)=O)CCC(C(C)(C)C)C2 (stereo not given)	59	3	-18	-15	1	-2
CC(/C=N/NC(=O)c1cc(-c2ccc(C)o2)[nH]n1)=C\c1ccccc1	94*	6	7	-16	22*	0
COc1ccc(/C=C/c2nc3ccccc3n2C)cc1	81*	1	86	4	-5	-4

Compound activity as filed in PubChem.
